For this assay, the target named is 5-hydroxytryptamine receptor 4 (Homo sapiens, UniProt Q13639). As to the kind of experiment: Concentration required to produce half-maximal response against 5-hydroxytryptamine receptor in the presence of 10 nM compound in isolated human atrial myocytes. The method in brief:
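Whole-cell patch clamp on enzymatically dissociated human atrial myocytes, room temperature (19–25 °C); Cs-based internal, pCa 8.5; I_Ca at 0 mV every 8 s, peak minus current at end of 400-ms pulse.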

For orientation: EC50 means the concentration needed to bring the measured effect to its halfway point.

5-hydroxytryptamine receptor 4, sequence (Q13639 whole entry): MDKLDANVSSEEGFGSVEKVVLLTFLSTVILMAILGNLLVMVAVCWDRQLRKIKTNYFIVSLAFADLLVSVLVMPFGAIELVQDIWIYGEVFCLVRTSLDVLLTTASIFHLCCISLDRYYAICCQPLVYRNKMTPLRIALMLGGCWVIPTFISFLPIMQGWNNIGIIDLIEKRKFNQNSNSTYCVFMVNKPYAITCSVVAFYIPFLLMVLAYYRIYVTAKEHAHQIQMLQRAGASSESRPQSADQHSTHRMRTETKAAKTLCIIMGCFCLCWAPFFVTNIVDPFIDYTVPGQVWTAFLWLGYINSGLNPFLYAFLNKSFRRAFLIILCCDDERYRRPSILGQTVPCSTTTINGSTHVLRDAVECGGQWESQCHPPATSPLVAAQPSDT

As for `COc1cc(N)c(Cl)cc1C(=O)OCCN1CCN(c2ncccn2)CC1` [4-Amino-5-chloro-2-methoxy-benzoic acid 2-(4-pyrimidin-2-yl-piperazin-1-yl)-ethyl ester], the half-maximal effective concentration (EC50) is 66 nM.

Source of the values: BindingDB's records for doi:10.1021/jm0009538 (Paris-Sud University, 2000).
